This is an account of results in the M2OR odorant receptor database.

Numbering of substitutions follows the chain as printed.

Holding throughout (settings): stereoisomer not certain
Test [1] addresses T1, OR2W1 (Homo sapiens) (UniProt Q9Y3N9).
T1 sequence (whole entry): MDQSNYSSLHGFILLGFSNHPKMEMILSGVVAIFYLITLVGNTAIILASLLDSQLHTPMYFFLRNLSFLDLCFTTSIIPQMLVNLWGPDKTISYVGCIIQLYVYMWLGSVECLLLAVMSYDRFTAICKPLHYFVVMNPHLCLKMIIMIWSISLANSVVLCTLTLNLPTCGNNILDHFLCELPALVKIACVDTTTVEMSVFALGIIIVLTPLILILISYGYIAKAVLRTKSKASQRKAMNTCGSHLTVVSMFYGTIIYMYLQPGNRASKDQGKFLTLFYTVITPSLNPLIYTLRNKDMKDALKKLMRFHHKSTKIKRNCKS
The method in brief:
(§1)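 Values were gathered from published papers (main text and supplementary material), with extra details requested from the original authors when needed, and checked for typos and inconsistencies. Each receptor–molecule pair is called responsive (active) if the original authors judged the measured signal statistically different from baseline, and non-responsive (inactive) otherwise. Assay methods varied by source, often transient mammalian cell-line luciferase assays. Recorded details include cell line, G-protein, co-transfected protein and tags.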

Test [2] relates to T2, OR2W1.
T2 sequence (whole entry): T1 sequence (whole entry) with D296N
In a few lines: as §1

Test [3] has as its system T3, OR2W1.
T3 sequence (whole entry): T1 sequence (whole entry) with M81V
In a few lines:
as §1
The source holds these as a separate data set.

`CCC=CCCC=CCO`: the “odorant receptor agonist call” value in test [1], in test [2] and in test [3] was “active” throughout.

Take `CCCC=CC=O`: the “odorant receptor agonist call” value in test [1] was “inactive”.

`CSSc1ccoc1C`: the “odorant receptor agonist call” value in test [1] is “inactive”.

On to `CC(C)(S)CCOC=O`, for which the “odorant receptor agonist call” value in test [1], in test [2] and in test [3] was “active” throughout.

As to `COc1cc(C(=O)O)ccc1O`, in test [1], the “odorant receptor agonist call” value is “inactive”.

On to `CSSCc1ccco1`, for which the “odorant receptor agonist call” value in test [1], in test [2] and in test [3] was “active” throughout.

Take `CCCCC1CCC(=O)O1` (stereo not given): the “odorant receptor agonist call” value in test [1], in test [2] and in test [3] was “active” throughout.

`CCCCCCCCCCO`: the “odorant receptor agonist call” value in test [1] was “active”.

Take `CCC=CCCC=CC=O`: the “odorant receptor agonist call” value in test [1], in test [2] and in test [3] was “active” each time.

`CC(=O)c1ccccc1N`: the “odorant receptor agonist call” value in test [1] was “inactive”.

As to `CC(=O)c1cnccn1`, the “odorant receptor agonist call” value in test [1] and in test [2] was “active” throughout. In addition, the “odorant receptor agonist call” value in test [3] is “inactive”.

Take `C=CC(=O)CC`: the “odorant receptor agonist call” value in test [1] is “inactive”.

Regarding `CCCSSCCC`, the “odorant receptor agonist call” value in test [1] and in test [2] was “active” each time. Further, the “odorant receptor agonist call” value in test [3] was “inactive”.

For the compound `CCCCCCCC1CCC(=O)O1` (stereo not given), the “odorant receptor agonist call” value in test [1], in test [2] and in test [3] was “active” throughout.

Consider `CCc1ccc(O)cc1`, for which the “odorant receptor agonist call” value in test [1], in test [2] and in test [3] was “active” throughout.

Turning to `C=CC(O)CCCCC` (stereo not given), the “odorant receptor agonist call” value in test [1], in test [2] and in test [3] was “active” each time.

`CC(=O)c1ccc(C)cc1`: the “odorant receptor agonist call” value in test [1], in test [2] and in test [3] was “active” each time.

As for `CC1=CCC(C(C)(C)S)CC1` (stereo not given), the “odorant receptor agonist call” value in test [1] and in test [2] was “active” throughout. Further, the “odorant receptor agonist call” value in test [3] was “inactive”.

As to `CCCCCC=CC=CC=O`, the “odorant receptor agonist call” value in test [1], in test [2] and in test [3] was “active” throughout.

As for `CCCCCC=CCCC=O`, the “odorant receptor agonist call” value in test [1] and in test [2] was “active” each time. Moreover, the “odorant receptor agonist call” value in test [3] was “inactive”.

On to `CCCCCCCC(=O)[O-].[H+]`, for which the “odorant receptor agonist call” value in test [1] and in test [2] was “active” in each case. In addition, the “odorant receptor agonist call” value in test [3] is “inactive”.

Consider `CCC=CCCOC(C)=O`, for which the “odorant receptor agonist call” value in test [1], in test [2] and in test [3] was “active” throughout.

`C=C(C)c1ccc(C)cc1`: the “odorant receptor agonist call” value in test [1], in test [2] and in test [3] was “active” each time.

Consider `CCCCCCO`, for which the “odorant receptor agonist call” value in test [1] and in test [2] was “active” throughout. The “odorant receptor agonist call” value in test [3] was “inactive”.
